For experiment [1], the target named is T1, 5-hydroxytryptamine receptor 7 (Rattus norvegicus, UniProt P32305). The experiment can be described thus: Binding affinity against Rat 5-hydroxytryptamine 7 receptor using [3H]5-HT.
Experiment [2] addresses T2, D(2) dopamine receptor (Homo sapiens, UniProt P14416). The experiment can be described thus: Displacement of [3H]raclopride from human Dopamine receptor D2A. Summed up: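 Cloned human D2A receptor expressed in mouse fibroblast Ltk- cell membranes. Competition against [3H]raclopride binding, following an earlier method. Ki by nonlinear regression, mean ± SE of 2–3 experiments.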
On the technique in general: Displacement assays read how much labelled ligand stays bound in the presence of the test substance.

Experiment [3] deals with T1, 5-hydroxytryptamine receptor 7. The experiment can be described thus: Displacement of [3H]5-HT from over-expressed rat 5-hydroxytryptamine 7 receptor. Summed up:
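Cloned rat 5-HT7 receptor in CHO or Sf9 cell membranes, in 50 mM Tris-HCl, 4 mM MgCl2, 1 mM EDTA, pH 7.4; 30-40 pM receptor. Competition against 0.8 nM [3H]5-HT, 60 min at 30 °C. Nonspecific binding defined with 10 μM methiothepin. Filtration, scintillation counting. Ki by nonlinear regression, mean ± SE of 2–3 experiments.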

For experiment [4], the target named is T3, 5-hydroxytryptamine receptor 1A (Homo sapiens, UniProt P08908).
T3 sequence (P08908 whole entry): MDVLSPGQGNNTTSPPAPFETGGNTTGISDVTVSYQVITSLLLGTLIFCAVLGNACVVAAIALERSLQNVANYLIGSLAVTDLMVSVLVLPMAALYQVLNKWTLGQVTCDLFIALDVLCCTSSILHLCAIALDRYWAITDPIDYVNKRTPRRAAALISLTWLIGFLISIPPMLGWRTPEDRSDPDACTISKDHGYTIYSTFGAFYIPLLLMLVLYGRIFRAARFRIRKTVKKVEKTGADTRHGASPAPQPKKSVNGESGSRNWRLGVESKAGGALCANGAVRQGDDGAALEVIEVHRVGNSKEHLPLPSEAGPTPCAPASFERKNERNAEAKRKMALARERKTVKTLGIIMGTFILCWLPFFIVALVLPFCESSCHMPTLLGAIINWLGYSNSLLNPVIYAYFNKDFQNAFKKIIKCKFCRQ
The experiment is described as follows: Binding affinity was measured on cloned human 5-hydroxytryptamine 1A receptor which is labeled by [3H]8-OH-DPAT. Summed up: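 Membranes from CHO cells expressing cloned human 5-HT1A receptor, in 50 mM Tris-HCl, 4 mM MgCl2, pH 7.4; about 40 pM receptor. Competition against 1 nM [3H]8-OH-DPAT, 60 min at 30 °C. Nonspecific binding defined with 10 μM WAY-100635. Filtration, liquid scintillation counting. Ki by nonlinear regression, mean ± SE of 2–3 experiments.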

Experiment [5] has as its target T3, 5-hydroxytryptamine receptor 1A.
The target in experiment [6] is T2, D(2) dopamine receptor. The experiment can be described thus: Binding affinity was measured on cloned Human D2A Receptor which is labeled by [3H]raclopride.
Experiment [7] deals with T4, 5-hydroxytryptamine receptor 1A (Rattus norvegicus, UniProt P19327).
T4 sequence (P19327 whole entry): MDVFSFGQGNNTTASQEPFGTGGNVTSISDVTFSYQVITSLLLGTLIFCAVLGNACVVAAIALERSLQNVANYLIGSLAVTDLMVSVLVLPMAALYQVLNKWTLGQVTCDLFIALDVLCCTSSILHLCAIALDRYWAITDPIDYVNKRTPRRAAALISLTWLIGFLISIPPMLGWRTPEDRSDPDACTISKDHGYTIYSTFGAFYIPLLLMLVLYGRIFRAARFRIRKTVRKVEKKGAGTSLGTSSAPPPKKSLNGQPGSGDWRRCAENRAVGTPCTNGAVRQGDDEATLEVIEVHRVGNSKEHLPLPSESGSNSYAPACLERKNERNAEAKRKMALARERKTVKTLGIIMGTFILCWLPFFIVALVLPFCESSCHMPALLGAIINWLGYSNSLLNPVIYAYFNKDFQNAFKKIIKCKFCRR
The experiment can be described thus: Binding affinity was measured on cloned rat 5-hydroxytryptamine 1A receptor which is labeled by [3H]8-OH-DPAT.

T2 sequence (P14416 whole entry): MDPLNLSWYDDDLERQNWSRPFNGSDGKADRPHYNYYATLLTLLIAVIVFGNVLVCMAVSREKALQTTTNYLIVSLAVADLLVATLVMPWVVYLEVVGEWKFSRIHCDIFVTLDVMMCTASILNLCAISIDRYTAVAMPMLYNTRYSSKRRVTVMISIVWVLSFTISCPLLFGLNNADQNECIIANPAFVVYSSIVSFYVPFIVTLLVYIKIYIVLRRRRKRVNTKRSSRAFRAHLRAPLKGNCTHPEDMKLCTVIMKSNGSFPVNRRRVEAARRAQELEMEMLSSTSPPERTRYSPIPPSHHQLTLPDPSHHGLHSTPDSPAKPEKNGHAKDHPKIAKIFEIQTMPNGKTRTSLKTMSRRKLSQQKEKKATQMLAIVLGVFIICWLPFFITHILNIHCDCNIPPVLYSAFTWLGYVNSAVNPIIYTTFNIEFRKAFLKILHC
T1 sequence (P32305 whole entry): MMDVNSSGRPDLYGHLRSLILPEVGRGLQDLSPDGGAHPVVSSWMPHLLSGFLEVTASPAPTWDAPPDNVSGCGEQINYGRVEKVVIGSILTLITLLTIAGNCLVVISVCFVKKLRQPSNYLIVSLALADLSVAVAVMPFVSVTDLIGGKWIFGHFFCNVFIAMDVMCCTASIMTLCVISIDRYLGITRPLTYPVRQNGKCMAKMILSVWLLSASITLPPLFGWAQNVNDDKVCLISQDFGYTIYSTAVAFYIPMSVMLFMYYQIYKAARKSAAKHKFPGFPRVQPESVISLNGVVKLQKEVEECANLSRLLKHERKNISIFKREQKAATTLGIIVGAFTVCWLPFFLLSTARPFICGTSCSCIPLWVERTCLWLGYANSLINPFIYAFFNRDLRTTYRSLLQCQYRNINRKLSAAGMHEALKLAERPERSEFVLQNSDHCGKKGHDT

`CN1CCc2cccc3c2[C@H]1Cc1ccc(O)c(O)c1-3` [APOMORPHINE]: the Ki – broadly, the equilibrium dissociation constant of an inhibitor or competing ligand from its target – in experiment [1] amounted to 188 nM.
As to `CCO[C@@]1(CC)c2cccc3c2-c2c1ccc1c2[C@@H](C3)N(C)CC1`, the Ki at D(2) dopamine receptor [2] amounted to 24.5 nM; in experiment [3] it was 3.05 nM; in experiment [4], 19.1 nM.
As for `CCCN(CCC)[C@H]1CCc2c(F)ccc(O)c2C1`, the values for the inhibition constant (Ki) (in experiment [5]; in experiment [1]; on D(2) dopamine receptor [6]) were 87 nM, 3180 nM and 3760 nM, respectively.
Take `CN1CCc2ccc3c4c2[C@H]1Cc1cccc(c1-4)[C@@H]3N`: the inhibition constant (Ki) worked out at 18 nM in experiment [3] and 355 nM in experiment [4].
In the case of `CN1CCc2ccc3c4c2[C@H]1Cc1cccc(c1-4)[C@H]3N`, the Ki on D(2) dopamine receptor [2] came out at 261 nM; in experiment [3] it was 13.4 nM; in experiment [4], 142 nM.
In the case of `CC(=O)N[C@H]1c2cccc3c2-c2c1ccc1c2[C@@H](C3)N(C)CC1`, the results for the inhibitory constant (Ki) (on D(2) dopamine receptor [2]; in experiment [3]; in experiment [4]) were 7980 nM, 1320 nM and 716 nM, respectively.
Regarding `CC(=O)N[C@@H]1c2cccc3c2-c2c1ccc1c2[C@@H](C3)N(C)CC1`, the Ki on D(2) dopamine receptor [2] is 3650 nM; in experiment [3], 538 nM; in experiment [4] it was 204 nM.
For `CCO[C@]1(CC)c2cccc3c2-c2c1ccc1c2[C@@H](C3)N(C)CC1`, the results for the inhibition constant Ki (at D(2) dopamine receptor [2]; in experiment [3]; in experiment [4]) were 70.8 nM, 25.7 nM and 1.84 nM, respectively.
Consider `C[C@@H]1c2cccc3c2-c2c1ccc1c2[C@@H](C3)N(C)CC1`, for which the Ki in experiment [5] turned out to be 5.05 nM; in experiment [1] it was 3.36 nM; at D(2) dopamine receptor [6] it was 19.4 nM.
For the compound `CN1CCc2ccc3c4c2[C@H]1Cc1cccc(c1-4)[C@@H]3O`, the Ki in experiment [7] came to 1210 nM; at D(2) dopamine receptor [2], 215 nM; in experiment [3], 103 nM.
The compound `CCCN(CCC)[C@@H]1CCc2cccc(O)c2C1` yielded a Ki in experiment [1] of 8.81 nM.
Regarding `CO[C@]1(C)c2cccc3c2-c2c1ccc1c2[C@@H](C3)N(C)CC1`, the inhibition constant Ki was 7.1 nM on D(2) dopamine receptor [2], 1.1 nM in experiment [3] and 17.3 nM in experiment [4].
On the same counts, the results for `CO[C@@]1(C)c2cccc3c2-c2c1ccc1c2[C@@H](C3)N(C)CC1` are 71 nM, 1.1 nM and 16.9 nM.
With `CN1CCc2ccc3c4c2[C@H]1Cc1cccc(c1-4)C3`, the Ki in experiment [5] was found to be 40.7 nM; in experiment [1], 6.9 nM; at D(2) dopamine receptor [6], 83.2 nM.
As to `NCCc1c[nH]c2ccc(C(N)=O)cc12`, the inhibitory constant (Ki) in experiment [1] stood at 0.029 nM.
`CN1CCc2ccc3c4c2[C@H]1Cc1cccc(c1-4)[C@H]3O`: the results for the Ki (in experiment [7]; at D(2) dopamine receptor [2]; in experiment [3]) were 31 nM, 23.8 nM and 13.5 nM, respectively.
Turning to `C[C@H]1c2cccc3c2-c2c1ccc1c2[C@@H](C3)N(C)CC1`, the Ki in experiment [5] came to 31.1 nM; in experiment [1], 5.6 nM; at D(2) dopamine receptor [6] it was 39.2 nM.
As to `CN1CCc2ccc3c4c2[C@H]1Cc1cccc(c1-4)C3=O`, the figures for the inhibition constant Ki (in experiment [7]; at D(2) dopamine receptor [2]; in experiment [3]) were 140 nM, 317 nM and 291 nM, respectively.
Regarding `CN1CCc2ccc3c4c2[C@H]1Cc1cccc(c1-4)[C@]3(C)O`, the inhibition constant Ki in experiment [7] turned out to be 61.5 nM; at D(2) dopamine receptor [2], 26 nM; in experiment [3], 4.3 nM.
As to `Cc1cccc2c1-c1cccc3c1[C@@H](C2)N(C)CC3`, the figures for the Ki in experiment [5] and in experiment [1] were 14.4 nM and 38.3 nM, respectively.
Take `CN1CCc2ccc3c4c2[C@H]1Cc1cccc(c1-4)[C@@]3(C)O`: the results for the inhibition constant Ki (in experiment [7]; at D(2) dopamine receptor [2]; in experiment [3]) were 315 nM, 182 nM and 27.7 nM, respectively.

The values above are taken from ChEMBL document CHEMBL1132996, “Derivatives of (R)-1,11-methyleneaporphine: synthesis, structure, and interactions with G-protein coupled receptors” (J Med Chem, 2000).
